MITF act: activators of MITF-driven TRPM1 promoter reporter, primary screen, cell-based, SK-MEL-5, luciferase, single point. AID 588334, 2011. activation, % at 12.5 µM. SK-MEL-5 TRPM1-promoter luciferase, 24 h; % of positive control, neutral wells = 0. 300,000 compounds, 0.75% hits;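 active means mean activation of at least 80% with every replicate also reaching 80%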;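 further: 0% = neutral control wells and 100% = parthenolide positive control wells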
PGC1a acetyl inh: inhibitors of PGC1a acetylation signal, primary screen, cell-based, U2OS, AlphaScreen, inhibitor mode; AlphaScreen anti-acetyl-lysine; with virally co-expressed GCN5 acetyltransferase; inhibition, % at 15.6 µM; 350,000 compounds, 0.17% hits; AID 651687, 2012;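 active means every replicate shows inhibition of at least 40%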;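 further: 0% = neutral control wells and 100% = positive control wells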
Cneo AK release: Cryptococcus neoformans cell lysis inducers, primary screen, AK release luminescence, single concentration | 360,000 compounds, 0.2% hits | C. neoformans lysis, adenylate kinase release luminescence, 4 h; normalised: neutral wells 0, clomiphene wells 100 | lysis activity, % at 15 µM | AID 651654, 2012;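 active means mean lysis activity across replicates of at least 80%, whatever share of replicates individually reach that level; inactive means mean lysis activity below 80%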
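Test system: log-phase Cryptococcus neoformans yeast cells; Quantity: yeast cell density of 5 × 10^6 cells/mL; Buffer or medium: YPD; Doses: single compound concentration per well; Timing: 4 h at 37 °C static, read 1 h later; Measured by: AK luminescence; Read-out basis: lysis from increased AK signal; Control set: Clomiphene as positive control.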
Wnt act: Wnt/beta-catenin pathway activators, primary screen, cell-based, plate reader, single point; Wnt/beta-catenin reporter cell assay, activator; activation, % at 9.35 µM; 300,000 compounds, 1.2% hits; in the data active means activation above about 30%, passing the limit was not always enough;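 further: 0% = neutral control wells and 100% = positive control wells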
The depositor's hits bear a star; ? = inconclusive; · = no result shown. Compounds with a hit are over-represented: about 1.5% of the library has one in this group of screens.

SMILES	MITF act	PGC1a acetyl inh	Cneo AK release	Wnt act
Nc1ccc(N=Nc2ccccc2)c(N)n1	94.4*	9.8	0.6	13.4
C=CCn1c(SCC(=O)Nc2ccc3c(c2)OCO3)nnc1-c1cc(Br)ccc1O	-10.7	10.0	2.0	46.6*
COc1ccc2c3c(n(C)c2c1)[C@H](CO)N(CC1CC1)CC31CCN(Cc2ccc(F)cc2)CC1	·	-20.1	·	·
O=C(OCCN1C(=O)c2ccccc2C1=O)c1ccc(S(=O)(=O)N2CCCCCC2)cc1	-10.2	6.2	-5.9	·
CN1CCN(C(=O)C[C@H]2CC[C@H](NS(=O)(=O)c3cccc(F)c3)[C@H](CO)O2)CC1	·	-9.8	2.5	·
CCC(=O)Nc1ccc2c(c1)C(=O)N(C)[C@H]1CC[C@H](CC(=O)NCCc3ccncc3)O[C@H]1CO2	·	5.2	·	·
CCOC(=O)c1sc(N/N=C/c2cccc(C)c2)nc1C	98.6*	-12.4	-2.0	18.3
Nc1c(C(=O)Nc2ccc3c(c2)OCCO3)nnn1Cc1ccc(Cl)cc1	129.9*	·	-1.0	43.5*
Cc1noc(C)c1S(=O)(=O)Nc1ccc2c(c1)CC(=O)N([C@@H](C)CO)C[C@H](C)[C@@H](CN(C)Cc1ccncc1)O2	·	0.3	-1.9	·
CC(C)(C)n1cnc2cc(NC(=O)c3cccs3)ccc21	?	·	-1.1	?
CCN(CC)C(=O)OCc1c(-c2ccccc2)ncc2ccccc12	101.6*	·	0.9	?
CO[C@H]1CN(C)C(=O)c2cc(NS(=O)(=O)c3cccc(Cl)c3)ccc2OC[C@H](C)NC[C@H]1C	·	-2.2	1.0	·
Cc1ccc(F)cc1S(=O)(=O)N[C@@H]1CCN(Cc2ccc3[nH]ccc3c2)C1	·	·	0.0	·
Cc1ccc(-c2nc3cc(C)ccc3o2)cc1	-42.2	15.6	-5.0	·
CN(C)CCCNc1ncnc2c1c(-c1ccccc1)cn2-c1ccccc1	21.9	-16.0	-0.6	-8.0
COc1ccc(OC)c(NC(=O)Nc2ccc(Cl)cc2)c1	33.9	-13.7	1.3	·
S=C(NCCc1cccc(Cl)c1)NCc1ccccc1	-1.7	·	13.2	·
O=C(/C=C/c1ccc(F)cc1)NNC(=O)CCN1CCN(Cc2ccccc2)CC1	2.8	51.8*	·	1.7
Cc1ccc(S(=O)(=O)/N=C2\C=C(Nc3ccc(O)cc3)C(=O)c3ccccc32)cc1	-98.5	86.5*	-7.3	·
Cc1ccc(-c2nc(N)s[n+]2-c2ccccc2)cc1	10.0	·	·	53.5*
CCCNC(=O)N1CC[C@@H]2[C@H]1c1cc(C#Cc3ccc(OC)cc3)ccc1N(C)[C@@H]2CO	·	8.3	-4.9	·
CNC[C@H]1OCCCC[C@@H](C)Oc2ccc(NC(=O)CCC(F)(F)F)cc2C(=O)N([C@@H](C)CO)C[C@@H]1C	·	-2.5	·	·
CC(C)C#Cc1ccc2c(c1)O[C@@H](CN(C)C(=O)c1cccc(F)c1)[C@H](C)CN([C@H](C)CO)S2(=O)=O	·	-20.6	-0.9	·
O=c1c2ccccc2nc2c3ccccc3c(NCc3ccccn3)nn12	16.5	·	-0.4	48.9*
COc1cccc(NC(=O)C(=O)NCCC2CCCCN2S(=O)(=O)c2ccccc2)c1 (configuration not stated)	110.4*	·	-2.7	-2.8
SMILES	MITF act	PGC1a acetyl inh	Cneo AK release	Wnt act
CCN(CC)C(NC(=O)Cc1ccccc1)C(Cl)(Cl)Cl (configuration not stated)	8.0	6.0	2.5	39.6*
O=S(=O)(/N=C(/Nc1nc2ccccc2s1)c1ccccc1)c1ccccc1	51.1	2.9	-3.6	50.1*
C/C(=N\O)c1sc(-c2ccccc2)nc1C	36.3	·	·	64.5*
Cc1ccc(S(=O)(=O)N(C)C[C@H]2Oc3ccc(NC(=O)CCC(F)(F)F)cc3C(=O)N([C@H](C)CO)C[C@@H]2C)cc1	·	48.4*	45.8	·
CC(=Nc1ccccc1O)c1sc2ccccc2c1O	49.3	2.4	-5.4	85.5*
Cc1cc(NC(=O)c2ccoc2C)ccc1Br	86.1*	-8.1	·	56.8*
CN(C)S(=O)(=O)c1cccc(C(=O)N2CCN(Cc3ccccc3)CC2)c1	11.8	-2.1	-8.3	-4.0
COc1cc(Cl)ccc1OCc1cc(C(=O)N(C)CC2CCCCO2)no1 (configuration not stated)	49.9	18.9	0.3	40.3*
O=C(C=Cc1cccc(O)c1)c1ccccc1O	9.3	6.5	-11.5	-3.4
C[C@@H]1CN([C@H](C)CO)C(=O)c2cc(NC(=O)Nc3ccc4c(c3)OCO4)ccc2O[C@H]1CN(C)Cc1ccc(Oc2ccccc2)cc1	·	-1.2	2.9	·
COc1ccc(-c2nc(-c3ccccn3)ncc2S(C)(=O)=O)cc1	13.7	·	·	8.7
C[C@H]1CCCCO[C@@H](CN(C)Cc2ccncc2)[C@@H](C)CN([C@@H](C)CO)C(=O)c2cc(NS(=O)(=O)c3ccccc3)ccc2O1	·	-2.6	-0.2	·
C[C@@H]1CN([C@@H](C)CO)C(=O)c2cccc(NS(=O)(=O)c3ccc(F)cc3)c2O[C@H]1CN(C)S(=O)(=O)c1ccc(Cl)cc1	·	-2.5	109.7*	·
COc1ccc2c(c1)CC/C2=N\OC(=O)c1ccccc1C	117.2*	2.3	·	3.1
CC1(C(=O)NS(=O)(=O)c2cccc(C#N)c2)CCN1C(=O)C1CCCCC1 (configuration not stated)	·	·	8.1	35.3*
O=S(=O)(c1cccs1)N1CCN(Cc2nc3ccccc3s2)CC1	·	2.1	-1.1	36.1*
C[C@@H]1CN([C@@H](C)CO)S(=O)(=O)c2ccc(-c3ccc(F)cc3)cc2O[C@@H]1CN(C)C(=O)Nc1ccc(F)cc1	·	21.7	·	·
O=C(Nc1cccc(F)c1)Nc1ccc2c(c1)CCC2	?	·	1.9	34.0*
CCNC(=O)C[C@H]1CC[C@@H]2[C@H](COC[C@@H](O)CN2Cc2ccccc2F)O1	·	9.2	-4.7	·
Cc1nnc(SCC(=O)N2CCC(c3noc4ccc(F)cc34)CC2)s1	2.8	57.5*	-2.0	-6.3
CC1CCCN(CCOc2ccc3ccccc3c2Br)C1 (configuration not stated)	95.9*	-6.5	·	-1.2
CO[C@@H]1CN(C)C(=O)c2ccc(NC(=O)NC(C)C)cc2OC[C@H](C)N(CC2CC2)C[C@@H]1C	·	2.3	1.0	·
Cn1cc(CNC(=O)c2ccc3nc(Cc4ccccc4F)oc3c2)cn1	84.3*	5.1	0.2	13.1
CNC[C@@H]1Oc2ncc(C#CCN(C)C)cc2C(=O)N([C@H](C)CO)C[C@@H]1C	·	1.5	0.9	·
O=C(CN1C(=O)C2C3C=CC(C3)C2C1=O)OCC(=O)c1ccc([N+](=O)[O-])cc1 (configuration not stated)	·	·	-7.0	0.6
SMILES	MITF act	PGC1a acetyl inh	Cneo AK release	Wnt act
C[C@H](CO)N1C[C@H](C)[C@H](CN(C)C(=O)Nc2ccc(F)cc2)Oc2c(NS(=O)(=O)c3ccccc3)cccc2C1=O	·	5.3	-3.3	·
Oc1cccc2ccc(/C=C/c3ccccc3Cl)nc12	4.0	·	-3.7	20.8
COc1ccc(S(=O)(=O)N(C)C[C@@H]2Oc3ccc(NC(=O)Cc4ccccc4)cc3C(=O)N([C@H](C)CO)C[C@@H]2C)cc1	·	-2.6	0.1	·
Cc1ccc(-c2cc(C(=O)NCc3ccco3)no2)cc1	97.7*	-0.6	3.9	23.1
CCOC(=O)N1CCN(C(=O)c2cc(COc3c(F)cccc3F)on2)CC1	75.5	·	1.5	44.7*
Cc1ccccc1-c1noc(-c2ccccc2F)n1	107.0*	2.7	-1.1	-1.5

Bioassay records as filed in PubChem BioAssay.
